Measured values: ChEMBL document CHEMBL1649357, “Protective effects of baicalin against ischemia/reperfusion injury in rat liver” (2010)
The source made the active and inactive calls. No cut-off for these calls is given here.

Assays:
Rattus norvegicus [1] = assay: Hepatoprotective activity in Sprague-Dawley rat ischemia-reperfusion model assessed as decrease of serum ALT level at 200 mg/kg, ip administered 24 hrs and 1 hr before ischemia; format: functional; details: route intraperitoneal
How it was run: (§1)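 Serum ALT was read spectrophotometrically with a kit at 5 h reperfusion, in U·L-1, mean ± SEM, n = 8-10.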

Rattus norvegicus [2] = assay: Antiinflammatory activity in Sprague-Dawley rat ischemia-reperfusion model assessed as increase in HO-1 protein expression in liver tissue at 200 mg/kg, ip administered 24 hrs and 1 hr before ischemia by Western blot analysis
Rattus norvegicus [3] = assay: Hepatoprotective activity in Sprague-Dawley rat ischemia-reperfusion model assessed as decrease of glutathione level per gram of liver at 200 mg/kg, ip administered 24 hrs and 1 hr before ischemia relative to control; format: functional; details: route intraperitoneal
How it was run: (§2)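 Liver homogenate was precipitated with 1% picric acid. Total glutathione was measured by the glutathione reductase/DTNB/NADPH method at 412 nm, and GSSG the same way with 2-vinylpyridine. GSH is the difference, in µmol·g liver-1.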

Rattus norvegicus [4] = assay: Hepatoprotective activity in Sprague-Dawley rat sham operated model assessed as decrease of malondialdehyde level per gram of protein at 200 mg/kg, ip administered 24 hrs and 1 hr before ischemia relative to control; format: functional; details: route intraperitoneal
Rattus norvegicus [5] = assay: Hepatoprotective activity in Sprague-Dawley rat sham operated model assessed as protection against histopathologic damage at 200 mg/kg, ip administered 24 hrs and 1 hr before ischemia by TUNEL staining; format: functional; details: route intraperitoneal, in the assay text read “by hematoxylin and eosin staining” for “by TUNEL staining”
How it was run: (§3)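 Left-lobe tissue was fixed in formalin and paraffin sections (5 µm) were stained with H&E. Injury was scored at 200× by point counting on an ordinal severity scale (grade 0 = minimal or none).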

Rattus norvegicus [6] = assay: Hepatoprotective activity in Sprague-Dawley rat sham operated model assessed as decrease of caspase 8 activity in liver tissue at 200 mg/kg, ip administered 24 hrs and 1 hr before ischemia by relative to control
Rattus norvegicus [7] = assay: Antiinflammatory activity in Sprague-Dawley rat ischemia-reperfusion model assessed as inhibition of iNOS mRNA expression in liver tissue at 200 mg/kg, ip administered 24 hrs and 1 hr before ischemia by RT-PCR analysis; format: functional, organism-based; set-up: dose 200 mg/kg
Rattus norvegicus [8] = assay: Antiinflammatory activity in Sprague-Dawley rat sham operated model assessed as decrease of serum TNFalpha level at 200 mg/kg, ip administered 24 hrs and 1 hr before ischemia by ELISA relative to control; format: functional; details: route intraperitoneal
Rattus norvegicus [9] = assay: Antiinflammatory activity in Sprague-Dawley rat ischemia-reperfusion model assessed as inhibition of degradation of IkappaB-alpha in liver tissue at 200 mg/kg, ip administered 24 hrs and 1 hr before ischemia by Western blot analysis; format: functional, organism-based; set-up: dose 200 mg/kg
How it was run: (§4)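 Liver homogenates were blotted, and nuclear and cytosolic fractions were isolated with NE-PER reagents. 20 µg protein per lane was run on 10% gels and transferred to nitrocellulose, with 5% milk block for 60 min. Polyclonal antibodies detected iNOS, COX-2, HO-1, NF-κB/p65, IκB-α and lamin B1, with β-actin as control, read by ECL.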

Rattus norvegicus [10] = assay: Antiinflammatory activity in Sprague-Dawley rat ischemia-reperfusion model assessed as decrease of IL-6 mRNA expression in liver tissue at 200 mg/kg, ip administered 24 hrs and 1 hr before ischemia by RT-PCR analysis; format: functional, organism-based; set-up: dose 200 mg/kg
Rattus norvegicus [11] = assay: Hepatoprotective activity in Sprague-Dawley rat ischemia-reperfusion model assessed as decrease of TRADD protein expression in liver tissue at 200 mg/kg, ip administered 24 hrs and 1 hr before ischemia by Western blot analysis; format: functional, organism-based; set-up: dose 200 mg/kg
Rattus norvegicus [12] = assay: Hepatoprotective activity in Sprague-Dawley rat ischemia-reperfusion model assessed as decrease of caspase 8 activity in liver tissue at 200 mg/kg, ip administered 24 hrs and 1 hr before ischemia […] relative to control; format: functional, organism-based; set-up: dose 200 mg/kg
How it was run: (§5)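 Liver (1 g) was homogenized in Tris/MgCl2/EGTA buffer and spun at 600g, then 40000g. 30 µg cytosolic protein was preincubated 15 min at room temperature in HEPES/EDTA/NaCl/Triton/10 mM DTT. Fluorogenic substrate was then added at 200 µM and incubated at 37 °C. Fluorescence (ex 400/em 490 nm) was read at 120 min and expressed as % of vehicle I/R.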

Rattus norvegicus [13] = assay: Hepatoprotective activity in Sprague-Dawley rat sham operated model assessed as decrease of caspase 3 activity in liver tissue at 200 mg/kg, ip administered 24 hrs and 1 hr before ischemia by fluorogenic peptide substrate assay relative to control
Rattus norvegicus [14] = assay: Hepatoprotective activity in Sprague-Dawley rat sham operated model assessed as decrease of serum ALT level at 200 mg/kg, ip administered 24 hrs and 1 hr before ischemia; format: functional; details: route intraperitoneal; how it was run: as §1
Rattus norvegicus [15] = assay: Antiinflammatory activity in Sprague-Dawley rat ischemia-reperfusion model assessed as decrease of serum IL-6 level at 200 mg/kg, ip administered 24 hrs and 1 hr before ischemia by ELISA relative to control; format: functional; details: route intraperitoneal
Rattus norvegicus [16] = assay: Hepatoprotective activity in Sprague-Dawley rat ischemia-reperfusion model assessed as protection against histopathologic damage at 200 mg/kg, ip administered 24 hrs and 1 hr before ischemia by TUNEL staining; format: functional; details: route intraperitoneal, in the assay text read “by hematoxylin and eosin staining” for “by TUNEL staining”; how it was run: as §3
Rattus norvegicus [17] = assay: Antiinflammatory activity in Sprague-Dawley rat ischemia-reperfusion model assessed as decrease of TNFalpha mRNA expression in liver tissue at 200 mg/kg, ip administered 24 hrs and 1 hr before ischemia by RT-PCR analysis; format: functional, organism-based; set-up: dose 200 mg/kg
Rattus norvegicus [18] = assay: Antiinflammatory activity in Sprague-Dawley rat ischemia-reperfusion model assessed as inhibition of COX2 mRNA expression in liver tissue at 200 mg/kg, ip administered 24 hrs and 1 hr before ischemia by RT-PCR analysis; format: functional, organism-based; set-up: dose 200 mg/kg
Rattus norvegicus [19] = assay: Antiinflammatory activity in Sprague-Dawley rat ischemia-reperfusion model assessed as decrease of serum TNFalpha level at 200 mg/kg, ip administered 24 hrs and 1 hr before ischemia by ELISA relative to control; format: functional; details: route intraperitoneal
Rattus norvegicus [20] = assay: Hepatoprotective activity in Sprague-Dawley rat ischemia-reperfusion model assessed as protection against apoptosis in liver tissue at 200 mg/kg, ip administered 24 hrs and 1 hr before ischemia by TUNEL assay; format: functional, organism-based; set-up: dose 200 mg/kg
How it was run: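 TUNEL kit staining was done on liver sections. TUNEL-positive cells were counted in randomly chosen 400× fields per section.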

Rattus norvegicus [21] = assay: Antiinflammatory activity in Sprague-Dawley rat ischemia-reperfusion model assessed as inhibition of COX2 protein expression in liver tissue at 200 mg/kg, ip administered 24 hrs and 1 hr before ischemia by Western blot analysis; format: functional, organism-based; set-up: dose 200 mg/kg; how it was run: as §4
Rattus norvegicus [22] = assay: Hepatoprotective activity in Sprague-Dawley rat sham operated model assessed as decrease of glutathione level per gram of liver at 200 mg/kg, ip administered 24 hrs and 1 hr before ischemia relative to control; format: functional; details: route intraperitoneal; how it was run: as §2
Rattus norvegicus [23] = assay: Antiinflammatory activity in Sprague-Dawley rat ischemia-reperfusion model assessed as inhibition of HO-1 mRNA expression in liver tissue at 200 mg/kg, ip administered 24 hrs and 1 hr before ischemia by RT-PCR analysis; format: functional, organism-based; set-up: dose 200 mg/kg
Rattus norvegicus [24] = assay: Antiinflammatory activity in Sprague-Dawley rat ischemia-reperfusion model assessed as inhibition of nuclear localization of NF-kappaB/p65 subunit in liver tissue at 200 mg/kg, ip administered 24 hrs and 1 hr before ischemia by Western blot analysis; format: functional, organism-based; set-up: dose 200 mg/kg; how it was run: as §4
Rattus norvegicus [25] = assay: Hepatoprotective activity in Sprague-Dawley rat ischemia-reperfusion model assessed as decrease of malondialdehyde level per gram of protein at 200 mg/kg, ip administered 24 hrs and 1 hr before ischemia relative to control; format: functional; details: route intraperitoneal
Rattus norvegicus [26] = assay: Hepatoprotective activity in Sprague-Dawley rat ischemia-reperfusion model assessed as decrease of mitochondrial swelling in liver tissue at 200 mg/kg, ip administered 24 hrs and 1 hr before ischemia relative to control; format: functional, organism-based; set-up: dose 200 mg/kg
How it was run: (§6)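 Mitochondria were isolated by differential centrifugation in sucrose/Tris/EDTA, pH 7.2. Mitochondria (4 mg) were suspended in phosphate buffer pH 7.2 with 250 mM sucrose, 5 mM KH2PO4 and 1 µM rotenone at 25 °C. Initial swelling rate was taken as A520 change per min per mg protein.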

Rattus norvegicus [27] = assay: Hepatoprotective activity in Sprague-Dawley rat sham operated model assessed as decrease of mitochondrial swelling in liver tissue at 200 mg/kg, ip administered 24 hrs and 1 hr before ischemia relative to control; format: functional, organism-based; set-up: dose 200 mg/kg; how it was run: as §6
Rattus norvegicus [28] = assay: Antiinflammatory activity in Sprague-Dawley rat sham operated model assessed as decrease of serum IL-6 level at 200 mg/kg, ip administered 24 hrs and 1 hr before ischemia by ELISA relative to control; format: functional; details: route intraperitoneal
Rattus norvegicus [29] = assay: Hepatoprotective activity in Sprague-Dawley rat ischemia-reperfusion model assessed as decrease of caspase 3 activity in liver tissue at 200 mg/kg, ip administered 24 hrs and 1 hr before ischemia […] relative to control; format: functional, organism-based; set-up: dose 200 mg/kg; how it was run: as §5
Rattus norvegicus [30] = assay: Antiinflammatory activity in Sprague-Dawley rat ischemia-reperfusion model assessed as inhibition of iNOS protein expression in liver tissue at 200 mg/kg, ip administered 24 hrs and 1 hr before ischemia by Western blot analysis; format: functional, organism-based; set-up: dose 200 mg/kg; how it was run: as §4

O=C(O)[C@H]1O[C@@H](Oc2cc3oc(-c4ccccc4)cc(=O)c3c(O)c2O)[C@H](O)[C@@H](O)[C@@H]1O [BAICALIN]
Activity (Rattus norvegicus [1]): 2658.1 U/L
increase (Rattus norvegicus [2]): Active
Activity (Rattus norvegicus [3]): 4.98 µmol
Activity (Rattus norvegicus [4]): 0.35 nmol
Activity (Rattus norvegicus [5]): 0.45
Activity (Rattus norvegicus [6]): Active
inhibition (Rattus norvegicus [7]): inactive
Activity (Rattus norvegicus [8]): 17.8 pg/mL
inhibition (Rattus norvegicus [9]): Active
Activity (Rattus norvegicus [10]): Active
Activity (Rattus norvegicus [11]): Active
Activity (Rattus norvegicus [12]): Active
Activity (Rattus norvegicus [13]): Active
Activity (Rattus norvegicus [14]): 42.5 U/L
Activity (Rattus norvegicus [15]): 77.4 pg/mL
Activity (Rattus norvegicus [16]): 1.6
Activity (Rattus norvegicus [17]): inactive
inhibition (Rattus norvegicus [18]): Active
Activity (Rattus norvegicus [19]): 64.8 pg/mL
Activity (Rattus norvegicus [20]): Active
inhibition (Rattus norvegicus [21]): Active
Activity (Rattus norvegicus [22]): 5.5 µmol
inhibition (Rattus norvegicus [23]): Active
inhibition (Rattus norvegicus [24]): Active
Activity (Rattus norvegicus [25]): 0.31 nmol
Activity (Rattus norvegicus [26]): Active
Activity (Rattus norvegicus [27]): Active
Activity (Rattus norvegicus [28]): 37.6 pg/mL
Activity (Rattus norvegicus [29]): Active
inhibition (Rattus norvegicus [30]): Active
